Data as given in ChEMBL document CHEMBL4414568, “Development of Novel Irreversible Pyruvate Kinase M2 Inhibitors” (J Med Chem, 2019).
Calls of active or inactive are those of the source. The rule behind the calls is not given here.

Key:
[1] = target: T1, Phosphoglycerate kinase 1 (Homo sapiens) (UniProt P00558); assay: Binding affinity to PGK1 in human PC9 cells incubated for 1 hr by ABPP-SILAC assay; type: cell-based
T1 sequence (whole entry): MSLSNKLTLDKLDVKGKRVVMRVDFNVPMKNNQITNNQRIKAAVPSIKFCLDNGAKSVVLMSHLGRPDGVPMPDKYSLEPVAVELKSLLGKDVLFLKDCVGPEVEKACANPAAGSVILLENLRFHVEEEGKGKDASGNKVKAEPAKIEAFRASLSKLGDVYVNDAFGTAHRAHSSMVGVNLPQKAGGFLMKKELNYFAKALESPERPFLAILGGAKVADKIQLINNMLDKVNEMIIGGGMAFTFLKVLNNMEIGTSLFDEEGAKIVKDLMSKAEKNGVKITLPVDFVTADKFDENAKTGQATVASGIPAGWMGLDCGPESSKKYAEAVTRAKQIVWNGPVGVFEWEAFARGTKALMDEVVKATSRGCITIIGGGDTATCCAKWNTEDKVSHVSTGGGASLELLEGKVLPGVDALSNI
In short: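 PC-9 cells passaged at least six times in SILAC DMEM with 10% dialyzed FBS plus 100 µg/mL light or 13C/15N-labeled Arg/Lys. Heavy cells got ABPP probe (1 µM) and light cells DMSO, 1 h at 37 °C. Cells mixed 1:1, sonicated, spun at 100,000g, protein normalized to 1 mg/mL. Click biotin-azide, streptavidin bead pulldown 16 h at 4 °C, SDS-PAGE, on-bead trypsin digestion, LC-MS/MS.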

[2] = tested on: Mus musculus; assay: In vivo inhibition of PKM2 in human PC9 cells xenografted in athymic nude mouse assessed as reduction in PKM2 expression at 10 mg/kg, ip administered once daily for 25 days measured post-last dose by Western blot analysis; type: functional, organism-based
In short: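 Tumors from PC-9 xenograft nude mice given 10 mg/kg i.p. daily or vehicle for 25 days (n = 8 per group) were lysed for Western blots of PKM2, EGFR, Stat3 and β-catenin. Bands quantified by ImageJ and normalized to GAPDH.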

C#CC(=O)Nc1ccc(-n2nc(CCC(=O)NC)cc2-c2ccc(-c3ccc(C(F)(F)F)cc3)cc2)cc1
Activity [1]: Active | inhibition [2]: Active
